The list is not random: actives were taken first. Their share in the collection is about 3.6%.
MITF TRPM1 HTS – activators of MITF-driven TRPM1 promoter reporter, primary screen, cell-based, SK-MEL-5, luciferase, single point. SK-MEL-5 TRPM1-promoter luciferase, 24 h; % of positive control, neutral wells = 0. activation, % at 12.5 µM. 300,000 compounds, 0.75% hits;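 active = mean activation of at least 80% with every replicate also reaching 80%; inconclusive = mean reaches 80% but some replicate falls short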;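 note: 0% = neutral control wells and 100% = parthenolide positive control wells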
Wnt bcat act – Wnt/beta-catenin pathway activators, primary screen, cell-based, plate reader, single point; Wnt/beta-catenin reporter cell assay, activator; 300,000 compounds, 1.2% hits; activation, % at 9.35 µM; AID 743398, 2014; in the data active = activation above about 30%, passing the limit was not always enough; inconclusive = no clear call, values can overlap the other calls;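 note: 0% = neutral control wells and 100% = positive control wells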
SR-BI DiI-HDL act – activators of SR-BI mediated DiI-HDL uptake, primary screen, ldlA[mSR-BI] CHO cells, DiI fluorescence | 320,000 compounds, 0.096% hits | activation, % at 12.5 µM | AID 504775, 2011 | 3 h; 100 = double the neutral-control signal;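 active = mean replicate activation of at least 60% and every replicate at or above 60%; inconclusive = mean or all-replicate condition met, but not both; inactive = mean below 60% and not all replicates reaching 60%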;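 note: 0% = median plate neutral-control signal and 100% = twice that signal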
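material = CHO ldlA[mSR-BI] cells | medium = Ham's F12 with 0.5% BSA, HEPES 25 mM, pH 7.4 | reagent = fluorescent DiI-HDL, 10 µg/mL final | compound dosing = single-point compound dose | incubation = 3 h, 37 °C | measured by = bottom-read fluorescence, 550/595 nm | measure = HDL uptake via cellular fluorescence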
SR-BI DiI inh – inhibitors of SR-BI mediated HDL lipid uptake, primary screen, ldlA[mSR-BI] cells, fluorescence, single point; inhibition, % at 12.5 µM; 320,000 compounds, 0.96% hits; Scavenger receptor class B member 1 (Mus musculus), Q61009; ldlA[mSR-BI] CHO cells, DiI-HDL uptake fluorescence, 3 h;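 active = mean replicate inhibition of at least 70% and a set share of replicates each scoring 70 or more; inconclusive = meets just one of the two criteria; inactive = fails both criteria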;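 note: 0% = median of neutral control wells and 100% = median of positive control wells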
Target sequence (Q61009 whole entry, looked up): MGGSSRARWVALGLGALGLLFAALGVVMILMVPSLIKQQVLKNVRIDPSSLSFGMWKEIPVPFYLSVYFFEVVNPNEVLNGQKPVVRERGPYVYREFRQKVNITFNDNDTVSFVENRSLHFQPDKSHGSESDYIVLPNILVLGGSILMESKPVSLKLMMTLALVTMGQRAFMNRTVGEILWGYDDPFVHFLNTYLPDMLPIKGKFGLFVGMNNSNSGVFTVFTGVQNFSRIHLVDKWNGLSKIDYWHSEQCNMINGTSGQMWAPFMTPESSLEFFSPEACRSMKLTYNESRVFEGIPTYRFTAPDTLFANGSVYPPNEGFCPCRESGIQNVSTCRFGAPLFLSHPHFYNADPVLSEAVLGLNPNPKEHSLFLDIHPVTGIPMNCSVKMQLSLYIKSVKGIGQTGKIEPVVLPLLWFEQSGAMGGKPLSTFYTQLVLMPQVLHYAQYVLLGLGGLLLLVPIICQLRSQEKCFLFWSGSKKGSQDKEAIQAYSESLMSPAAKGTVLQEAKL
HSF-1 act – HSF-1 activators, primary screen, NIH3T3-HGL cells, MG132 stress, luminescence, single point. NIH3T3-HGL HSF-1 luciferase reporter, 8 h; 100% = twice DMSO control signal. activation, % at 9 µM. 300,000 compounds, 1.7% hits. AID 504408, 2011;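 active = mean replicate activation of at least 50% with a set share of replicates each reaching 50%; inconclusive = only one of those two conditions met; inactive = mean below 50% and too few replicates reaching it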;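 note: 0% = median of the neutral control wells and 100% = twice that signal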
* hit, by the source's call; ? = inconclusive; . = not tested or not shown.

SMILES	MITF TRPM1 HTS	Wnt bcat act	SR-BI DiI-HDL act	SR-BI DiI inh	HSF-1 act
CCOc1ccc(-n2c(SCC(=O)Nc3cc(OC)c([N+](=O)[O-])cc3C)nc3ccccc32)cc1	-8	0	-82	82*	0
O=C(Nc1cccn(Cc2c(Cl)cccc2Cl)c1=O)c1ccc(Cl)cc1Cl	.	.	.	.	0
O=C(CCCCC(=O)Nc1ccc(F)cc1F)Nc1ccc(F)cc1F	.	33*	8	-8	-4
O=c1c2cc(-c3ccccc3)sc2ncn1-n1cccc1	85*	27	-17	17	45
O=C(NNc1ccnc2cc(Cl)ccc12)C1CCCCC1	-24	-2	1	-1	8
Cc1nccn1Cc1cccc2ccccc12	0	0	-5	5	-64
COCCN1CCCc2nc(-c3ccc(Br)cc3)ccc21	.	3	.	.	.
CC(C)[C@@H](C)/C=C/[C@@H](C)[C@H]1CC[C@@H]2[C@]1(C)CCC1[C@]23C=C[C@]2(C[C@@H](O)CC[C@]12C)N(c1cnccn1)O3 (some centres not stated)	.	-4	.	.	.
Clc1ccc(-n2nnnc2Sc2ncnc3sccc23)cc1	.	.	24	-24	129*
Cc1cc(Cl)ccc1OCc1cn2cccnc2n1	83*	16	3	-3	94*
Cc1ccc(S(=O)(=O)N2CCC(C(=O)N3CCCCCCC3)CC2)cc1C	.	-4	.	.	.
C(=N\Nc1nc(-c2ccccc2)cs1)/c1cccs1	51	56*	-63	63	24
Cc1cc(C(=O)CSc2nc(N)cc(N)n2)c(C)n1C1CC1	-4	0	-48	48	-5
CC(C)(C)OC(=O)N1CCCC(C(=O)Nc2ccc(C(=O)NCc3ccccc3)cc2)C1 (configuration not stated)	-2	-2	-15	15	.
COc1ccc(Nc2nc(-c3ccccc3)nc3ccccc23)c(OC)c1	-14	-1	-76	76*	19
O=C(CN1C(=O)NC2(CCCC2)C1=O)NCCN1C(=O)S/C(=C\c2ccccc2F)C1=O	-1	-3	-11	11	55*
Cc1nc(NC(=O)c2cc3ccccc3o2)ccc1Br	63	14	5	-5	31
COc1ccc(/C=c2\s/c(=C/C(=O)c3ccc(C)cc3)[nH]c2=O)cc1OC	1	-5	-74	74*	18
Cn1c(-c2ccsc2)c(-c2cccs2)c2cc(-c3ccc4cc[nH]c4c3)ccc21	7	-9	-77	77*	.
CCC(=O)N1c2ccc(S(=O)(=O)CCC(=O)Nc3ccc(OC)cc3OC)cc2CC1C (configuration not stated)	6	0	0	0	53*
O=C(c1cc(-c2ccccc2O)on1)N1CCCCCC1	125*	28	.	.	41
NS(=O)(=O)c1ccc(NC(=O)COC(=O)/C=C/c2ccc([N+](=O)[O-])cc2)cc1	-3	0	19	-19	32
CN(C)c1ccc(/C=N/NC(=O)C(O)(c2ccccc2)c2ccccc2)o1	2	-2	-36	36	-14
COc1cc(C(=O)Nc2ccc(N3CCCS3(=O)=O)cc2)c([N+](=O)[O-])cc1OC	-2	0	-81	81*	5
COc1cccc(NC(=S)N(CCN(C)C)C(C)c2cccnc2)c1 (configuration not stated)	22	3	21	-21	46
SMILES	MITF TRPM1 HTS	Wnt bcat act	SR-BI DiI-HDL act	SR-BI DiI inh	HSF-1 act
COc1ccc(SCCN2CC[C@@H](C)CCC2=O)cc1	58	4	11	-11	.
O=C(Nc1cccs1)Nc1c(F)c(F)cc(F)c1F	4	0	5	-5	59*
O=C(Nc1ccc(N2CCOCC2)c(Cl)c1)c1ccc(Br)o1	106*	53*	-41	41	42
COc1ccc2oc(/C=C/N(C)C)c(C(=O)c3ccc(Cl)cc3)c2c1	-15	-1	-78	78*	-9
Cc1ccsc1C(=O)NNC(=S)NCC(C)C	3	3	12	-12	15
Cc1cc2nc(C3CCCN(C(=O)NCc4ccccc4)C3)[nH]c2cc1C (configuration not stated)	39	46*	2	-2	39
O=C(NCc1ccco1)c1ccc2ccccc2c1	90*	.	9	-9	11
O=C(NCc1ccco1)c1ccc2sc([C@H]3C[C@H](O)[C@@H](CO)O3)nc2c1	.	1	.	.	.
O=C1C2CCCCN2C(=O)N1CCN1CCN(c2ccc([N+](=O)[O-])cc2)CC1 (configuration not stated)	-5	.	-45	45	-10
O=C(Nc1ccc(F)cc1)C(c1ccccc1OC(F)(F)F)N1CCN(c2cccc(C(F)(F)F)n2)CC1 (configuration not stated)	.	-6	.	.	.
Nc1cc(N)nc(SCC(=O)Nc2ccc(Br)cc2Cl)n1	46	4	29	-29	62*
COC(=O)C1=C(C)N(C)C(=NCc2ccccc2)NC1c1ccc(F)cc1 (configuration not stated)	.	-2	.	.	.
Cc1cc(NC(=O)c2sc(Nc3ccc(F)cc3)nc2N)no1	31	3	-34	34	-2
CSc1sc(C(=O)Nc2ccc(F)cc2F)c2c1C=CCC2	.	-3	-37	37	72*
COC(=O)c1ccc(COc2ccc(C)cc2[N+](=O)[O-])o1	.	36*	-9	9	?
N=c1c(S(=O)(=O)c2ccc(Cl)cc2)cc2c(=O)n3ccccc3nc2n1Cc1ccco1	11	0	0	0	137*
O=C(N/N=C/c1cn(-c2ccccc2)nc1-c1cccs1)c1ccncc1	18	.	-37	37	27
CC[C@@H]1CC2=C(C(=O)OC(C)(C)O2)[C@H](c2ccc(Cl)cc2)O1	.	-2	.	.	.
CCC(=O)Nc1cc(-c2nn(C)c(=O)c3ccccc23)ccc1OC	-18	.	-5	5	11
Cc1ccc(/C=C/C(=O)Nc2ncc(C)s2)o1	101*	-1	-37	37	46
COc1ccc(CNc2nc3ccccc3n2C(C)C)c(O)c1	-4	-2	-36	36	-9
Cc1c(C(=O)OCC(C)C)[nH]c2c1C(=O)CC(c1ccco1)C2 (configuration not stated)	-5	-17	-66	66	-16
O=C(Nc1ccc2c(c1)CCC2)C1CCCN(c2ncccn2)C1 (configuration not stated)	86*	.	-16	16	46
COc1ccc(OCC2CN(Cc3ccccc3)S(=O)(=O)CCO2)cc1 (configuration not stated)	.	-2	.	.	.
N#Cc1cc2c(nc1SCC1COc3ccccc3O1)CCC2 (configuration not stated)	111*	.	-7	7	49
CCCc1nc2oc3ccccc3c(=O)c2c(=O)n1-c1ccc(C)cc1	.	49*	.	.	44
O=C(O)CSc1c(-c2cccs2)[nH]c2ccccc12	-12	3	21	-21	11

Screening data from PubChem BioAssay.
